Laboratory results: ChEMBL document CHEMBL4177752, “Discovery of Novel Schizocommunin Derivatives as Telomeric G-Quadruplex Ligands That Trigger Telomere Dysfunction and the Deoxyribonucleic Acid (DNA) Damage Response” (J Med Chem, 2018)
The source made the active and inactive calls. No cut-off for these calls is given here.

Columns and labels:
Quadruplex DNA [1] = experiment: Stabilization of F21T telomeric G-quadruplex DNA (unknown origin) assessed as change in melting temperature at 1 uM by FRET assay; format: nucleic-acid assay
Method in brief: (§1)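 FRET melting: 0.2 µM F21T or F10T (FAM/TAMRA-labelled), with or without 1.0 µM ligand, in 10 mM Tris-HCl pH 7.4 with 60 mM KCl. Excitation 470 nm, emission 530 nm, read every 1 °C from 37–99 °C at 1 °C/min with a 30 s hold. ΔTm = Tm(DNA+ligand) − Tm(DNA).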

[2] = Stabilization of F10T hairpin duplex DNA (unknown origin) assessed as change in melting temperature at 1 uM by FRET assay; method in brief: as §1
Quadruplex DNA [3] = experiment: Stabilization of F21T telomeric G-quadruplex DNA (unknown origin) at 1 uM in presence of non-fluorescent duplex DNA ds26 by FRET assay; format: nucleic-acid assay
Method in brief: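 Competition FRET: 0.2 µM F21T with 1 µM ligand, plus or minus unlabelled duplex ds26 at 3 µM (15-fold) or 10 µM (50-fold), in 10 mM Tris-HCl pH 7.4 with 60 mM KCl. Melting monitored at 470/530 nm over 37–99 °C.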

Quadruplex DNA [4] = experiment: Binding affinity to HTG21 telomeric G-quadruplex DNA (unknown origin) by SPR method; format: nucleic-acid assay
Method in brief: (§2)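 SPR: biotinylated HTG21 or hairpin DNA (200 nM) was folded in 50 mM Tris-HCl pH 7.4 with 100 mM KCl and captured to about 1,000 RU on an NLC chip against a blank reference cell. Ligand at 0.625–40 µM was injected at 25 µL/min (400 s association, 300 s dissociation) at 25 °C. The chip was regenerated with 1 M KCl and blank sensorgrams were subtracted.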

[5] = Binding affinity to hairpin duplex DNA (unknown origin) at 40 uM by SPR method; method in brief: as §2
HeLa = experiment: Antiproliferative activity against human HeLa cells after 48 hrs by MTT assay; format: functional, cell-based
Method in brief: (§3)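 Cells seeded at 5.0×10^3 per well and exposed to a range of compound concentrations for 48 h. MTT (2.5 mg/mL solution) was then added for 4 h, formazan was dissolved in DMSO, and OD was read at 570 nm. HL-60 was grown in RPMI-1640 with 10% FBS, the other lines in DMEM with 10% FBS, at 37 °C and 5% CO2. Triplicates; IC50 taken from mean OD versus concentration curves.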

SiHa [6] = experiment: Antiproliferative activity against human SiHa cells after 48 hrs by MTT assay; format: functional, cell-based; method in brief: as §3
HL-60 = experiment: Antiproliferative activity against human HL60 cells after 48 hrs by MTT assay; format: functional, cell-based; settings: HL-60, 48 h; method in brief: as §3
A549 = experiment: Antiproliferative activity against human A549 cells after 48 hrs by MTT assay; format: functional, cell-based; settings: A549, 48 h; method in brief: as §3
U2OS [7] = experiment: Antiproliferative activity against human U2OS cells after 48 hrs by MTT assay; format: functional, cell-based; method in brief: as §3
[8] = Inhibition of telomerase (unknown origin) by TRAP-LIG assay; parameters: species or system Homo sapiens
Quadruplex DNA [9] = experiment: Stabilization of telomeric G-quadruplex DNA in human SiHa cells assessed as increase in BG4 foci per nucleus at 2 uM after 24 hrs by DAPI staining-based immunofluorescence method relative to control; format: cell-based
Method in brief: (§4)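 Cells were treated 24 h with 2 µM compound or 0.1% DMSO, then fixed (4% paraformaldehyde), permeabilized (0.5% Triton X-100) and blocked (5% goat serum). Staining used BG4 (80 ng/µL, 37 °C 3 h) with anti-FLAG, and/or γ-H2AX, TRF2 or POT1 antibodies at 4 °C overnight. Alexa 488/555 secondaries and DAPI followed. Foci or co-localized foci per nucleus were counted by confocal microscopy; mean ± SEM, two-tailed unpaired t test.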

Quadruplex DNA [10] = experiment: Stabilization of telomeric G-quadruplex DNA in human U2OS cells assessed as increase in BG4 foci per nucleus at 2 uM after 24 hrs by DAPI staining-based immunofluorescence method; format: cell-based; method in brief: as §4
Quadruplex DNA [11] = experiment: Stabilization of telomeric G-quadruplex DNA in human SiHa cells assessed as induction of DNA damage response by measuring gamma-H2AX foci formation per nucleus at 2 uM after 24 hrs by DAPI staining-based immunofluorescence method relative to control; format: cell-based; method in brief: as §4
U2OS [12] = experiment: Cell cycle arrest in human U2OS cells at 1 uM after 12 hrs by propidium iodide staining-based flow cytometric method; format: functional
Method in brief: (§5)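 SiHa or U2OS cells (2.0×10^5 per well) were treated with compound or DMSO for 12 h, fixed in ice-cold 70% ethanol overnight, and stained with 50 µg/mL PI plus RNase A for 30 min at room temperature in the dark. 10,000 events were collected by flow cytometry to give the phase distribution.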

SiHa [13] = experiment: Cell cycle arrest in human SiHa cells at 1 uM after 12 hrs by propidium iodide staining-based flow cytometric method; format: functional; method in brief: as §5
[14] = Binding affinity to hairpin duplex DNA (unknown origin) by SPR method; method in brief: as §2
Mus musculus = experiment: Toxicity in BALB/C-nu/nu mouse xenografted with human SiHa cells assessed as decrease in body weight at 1 mg/kg, ip administered daily for 3 weeks measured everyday during compound dosing; format: organism-based; settings: in vivo, 504 h
Method in brief: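 SiHa cells (1×10^7 per 100 µL, serum-free DMEM) were injected subcutaneously. Grown tumors were divided into pieces and implanted into BALB/C-nu/nu mice. Caliper volume (1/2 × L × W²) and body weight were recorded daily; tumors were weighed at the end.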

ΔTm (Quadruplex DNA [1]) [°C] | ΔTm [2] [°C] | Activity (Quadruplex DNA [3]) | Kd (Quadruplex DNA [4]) [µM] | Activity [5] | IC50 (HeLa) [µM] | IC50 (HL-60) [µM] | IC50 (A549) [µM] | IC50 (U2OS [7]) [µM] | IC50 [8] [µM] | Kd [14] [µM] | Structure (SMILES) | IC50 (SiHa [6]) [µM] | Activity (Quadruplex DNA [9]) | Activity (Quadruplex DNA [10]) | Activity (Quadruplex DNA [11]) | Activity (U2OS [12]) | Activity (SiHa [13]) | Activity (Mus musculus)
8.4 | 0.1 | Active | > 40 | inactive | 42.5 | 4.1 | 19.6 | 20.4 | > 40 |  | CN(C)CCCNc1ccc2c(=O)[nH]c(/C=C3\C(=O)Nc4ccccc43)nc2c1 | 27.6 | inactive | inactive | inactive | inactive | inactive | 
21.4 | 0.2 |  | 8.8 |  | 2.8 | 2.9 | 1.4 | 5.3 |  | 16 | CN1CCN(c2cc3c(cc2F)/C(=C/c2nc4cc(NCCN5CCCCC5)c(F)cc4c(=O)[nH]2)C(=O)N3)CC1 | 4.4 |  |  |  |  |  | 
22.5 | 0.3 |  | 6.2 |  | 7.7 | 2.8 | 6 | 5.7 |  | 15 | CN(C)CCNc1cc2nc(/C=C3\C(=O)Nc4cc(N5CCN(C)CC5)c(F)cc43)[nH]c(=O)c2cc1F | 11.4 |  |  |  |  |  | 
 |  |  |  |  |  |  |  |  |  |  | COc1cccc2c1C(=O)c1c(O)c3c(c(O)c1C2=O)C[C@@](O)(C(=O)CO)C[C@@H]3O[C@H]1C[C@H](N)[C@H](O)[C@H](C)O1 [DOXORUBICIN] |  |  |  |  |  |  | Toxic
24.6 | 0.1 | Active | 7.6 | inactive | 17.6 | 3.8 | 5.9 | 9 | 12.3 |  | CN(C)CCCNc1cc2nc(/C=C3\C(=O)Nc4cc(N5CCN(C)CC5)c(F)cc43)[nH]c(=O)c2cc1F | 4.9 |  |  |  |  |  | 
7.4 | 0.1 |  | 30 |  | 14 | 30.6 | 15.4 | 12.5 |  | > 40 | CN(C)CCCNc1cc2nc(/C=C3/C(=O)Nc4cc(N5CCN(C)CC5)ccc43)n(C)c(=O)c2cc1F | 14 |  |  |  |  |  | 
